{"source": "paper PMC2597579", "about": "(Neuroscience letters, 2008)", "key": {"[1]": {"tested_on": "GABAA receptor", "conditions": "cited from earlier work"}, "[2]": {"biological_target": "T1, α1β2γ2s GABAA receptor (rat subunits expressed in Xenopus laevis oocytes) (Rattus norvegicus, UniProt P18508+P62813+P63138)", "T1 sequence (P62813 28-455)": "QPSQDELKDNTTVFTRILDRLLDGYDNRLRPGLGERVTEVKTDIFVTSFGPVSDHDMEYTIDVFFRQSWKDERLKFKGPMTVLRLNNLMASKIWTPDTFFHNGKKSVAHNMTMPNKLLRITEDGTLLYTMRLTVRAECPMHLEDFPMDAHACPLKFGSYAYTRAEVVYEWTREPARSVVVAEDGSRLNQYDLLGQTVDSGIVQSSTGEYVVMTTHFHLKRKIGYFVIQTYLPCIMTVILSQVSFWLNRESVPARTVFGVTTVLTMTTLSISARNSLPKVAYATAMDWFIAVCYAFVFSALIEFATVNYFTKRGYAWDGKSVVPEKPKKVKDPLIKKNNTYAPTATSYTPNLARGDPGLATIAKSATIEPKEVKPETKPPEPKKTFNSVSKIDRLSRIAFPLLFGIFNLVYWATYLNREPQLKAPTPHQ", "T1 sequence (P63138 26-474)": "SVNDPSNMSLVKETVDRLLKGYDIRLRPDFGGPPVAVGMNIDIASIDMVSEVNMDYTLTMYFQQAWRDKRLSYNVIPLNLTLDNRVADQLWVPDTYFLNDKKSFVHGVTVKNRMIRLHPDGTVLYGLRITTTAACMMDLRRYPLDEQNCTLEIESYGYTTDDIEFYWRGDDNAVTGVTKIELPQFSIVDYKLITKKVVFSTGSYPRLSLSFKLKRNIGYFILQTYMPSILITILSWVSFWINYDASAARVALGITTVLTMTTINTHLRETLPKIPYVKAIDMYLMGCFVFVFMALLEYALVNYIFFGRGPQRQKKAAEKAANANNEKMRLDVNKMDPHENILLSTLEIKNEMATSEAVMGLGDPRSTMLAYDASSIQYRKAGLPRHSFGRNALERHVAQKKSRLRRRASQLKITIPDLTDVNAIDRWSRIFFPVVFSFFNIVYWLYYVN", "T1 sequence (P18508 39-466)": "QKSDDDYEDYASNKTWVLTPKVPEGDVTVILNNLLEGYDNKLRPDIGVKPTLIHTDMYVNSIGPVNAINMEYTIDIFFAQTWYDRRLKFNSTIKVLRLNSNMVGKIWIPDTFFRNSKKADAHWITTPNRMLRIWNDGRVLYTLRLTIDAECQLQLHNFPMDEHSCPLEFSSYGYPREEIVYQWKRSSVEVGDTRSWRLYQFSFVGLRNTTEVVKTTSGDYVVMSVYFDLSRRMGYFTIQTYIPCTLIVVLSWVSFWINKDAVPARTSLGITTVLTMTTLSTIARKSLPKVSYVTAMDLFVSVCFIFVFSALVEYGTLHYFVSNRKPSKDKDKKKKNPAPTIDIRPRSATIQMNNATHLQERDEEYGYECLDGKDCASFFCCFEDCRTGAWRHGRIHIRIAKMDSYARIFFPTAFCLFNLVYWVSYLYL", "format": "cell-based"}, "[3]": {"tested_on": "α4β3γ1 GABAA receptor", "conditions": "insulin, α4β3γ1 isoform; ref [40]; cited from earlier work"}, "[4]": {"tested_on": "GABAA receptors", "conditions": "ref Wan et al. [39], cited from earlier work"}, "[5]": {"biological_target": "T1, α1β2γ2s GABAA receptor (rat subunits expressed in Xenopus laevis oocytes)", "format": "cell-based", "method_in_brief": "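Rat α1, β2, γ2S cRNAs injected 1:1:1 into defolliculated stage IV–V Xenopus laevis oocytes, kept 2–3 days at 18°C. Two-electrode voltage clamp at −60 mV, room temperature, Ca-free frog Ringer's pH 7.5. […] Percent change from control peak; t-test.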", "remark": "listed apart in the source"}}, "note": "Read-outs that look alike come from different tables or passages of the source.", "data": [{"compound": "c1ccc2c(c1)Cc1ccccc1-n1c-2nnc1N1CCNCC1", "note": "[pitrazepin]", "values": [{"measurement": "type of GABAA antagonism", "setting": "[1]; similar effects and shifts in GABA dose response curves, ref [14]", "value": "competitive inhibitors of the GABAA receptor"}]}, {"compound": "CN1CCc2cc3c(cc2[C@H]1[C@@H]1OC(=O)c2c1ccc1c2OCO1)OCO3", "note": "[bicuculline]", "values": [{"measurement": "type of GABAA antagonism", "setting": "[1]; rightward shift in GABA EC50, no significant effect on maximal current, ref [2]", "value": "typical competitive inhibitor"}]}, {"compound": "NCCCC(=O)O", "note": "[GABA, γ-aminobutyric acid, reference compound]", "values": [{"measurement": "approximate EC30 of GABA", "setting": "[2]; concentration used for insulin dose response", "value": "~1000", "unit": "nM"}]}, {"compound": "COc1c(O[C@@H]2O[C@H](CO)[C@@H](O)[C@H](O)[C@H]2O)cc2c(c1OC)-c1ccc(SC)c(=O)cc1[C@@H](NC(C)=O)CC2", "note": "[thiocolchicoside]", "values": [{"measurement": "type of GABAA antagonism", "setting": "[1]; similar effects and shifts in GABA dose response curves, ref [11]", "value": "competitive inhibitors of the GABAA receptor"}]}, {"compound": "insulin: pancreatic peptide hormone; bovine form (cat I-5500) from Sigma, dissolved in 0.1% acetic acid", "values": [{"measurement": "type of inhibition", "setting": "[3]", "value": "mixed type inhibition"}, {"measurement": "incubation time required for potentiating effect", "setting": "[4]; 500 nM insulin", "value": "at least 10 minutes"}, {"measurement": "insulin concentration required for potentiating effect", "setting": "[4]; incubation at least 10 minutes", "value": 500, "unit": "nM"}, {"measurement": "effect of insulin on GABA induced current", "setting": "[5]; 1 nM insulin + 1 µM GABA", "value": "inhibits currents elicited by 1 µM GABA"}, {"measurement": "reversibility of the inhibitory effect of insulin", "setting": "[5]; 1 nM insulin, then 1 µM GABA only", "value": "reversible"}, {"measurement": "saturating insulin concentration", "setting": "[5]; 100 nM insulin", "value": "at or near saturating"}, {"measurement": "effect of insulin on GABA induced current", "setting": "[5]; 100 nM insulin + 1 µM GABA", "value": "inhibits currents elicited by 1 µM GABA"}, {"measurement": "effect of insulin on GABA induced current", "setting": "[5]; 100 nM insulin + 100 µM GABA", "value": "no significant effect"}, {"measurement": "percent change in GABA induced current", "setting": "[5]; 100 nM insulin co-applied with 100 µM GABA (near saturating), not significant", "value": "−0.33 ± 2.0", "unit": "%"}, {"measurement": "inhibition of GABA induced current", "setting": "[5]; insulin co-applied with low (EC30–50) concentrations of GABA", "value": "about 38%"}, {"measurement": "affinity of insulin for the GABA receptor", "setting": "[5]; stated in discussion, from insulin dose response", "value": "nanomolar affinity for the GABA receptor"}, {"measurement": "maximal current with insulin, % of maximal", "setting": "[2]; 100 nM insulin, GABA dose response 0.1 µM to 1 mM", "value": "99 ± 13", "unit": "%"}]}]}
